In assay [1] the test system is Bacteroides thetaiotaomicron. The assay can be described thus: Ratio of antibacterial (Bacteroides thetaiotaomicron) activities compared to that of trimethoprim and metronidazole. The format is functional.
For another assay, the system named is Pasteurella multocida. The experiment in a line: Antibacterial (Pasteurella multocides ATCC 6587) activity compared to trimethoprim. The format is functional. An outline of the steps:
(§1)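 Each MIC is divided by the MIC of trimethoprim run alongside. Serial dilutions were normally 0.1, 0.3, 1, 3, 10, etc., and occasionally 1, 5 and 10. For E. coli the value is the average over six strains.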

Assay [2] can be described thus: Antibacterial (Salmonella typhi CN512) activity compared to trimethoprim. It counts as functional, salmonella typhosa.
Assay [3] has as its system Escherichia coli. The experiment in a line: Antibacterial (Escherichia coli) activity compared to trimethoprim. The format is functional. The gist of the method: as §1
Assay [4] relates to Streptococcus pyogenes. The experiment in a line: Antibacterial ([…] CN10) activity compared to trimethoprim. It counts as functional. An outline of the steps: as §1
For assay [5], the system named is Klebsiella aerogenes. The experiment in a line: Antibacterial (Enterobacter aerogenes 2201/86) activity compared to trimethoprim. The format is functional. An outline of the steps:
as §1

Assay [6] concerns Mycolicibacterium smegmatis. The experiment in a line: Antibacterial (Mycobacterium smegmatis S3254) activity compared to trimethoprim. The format is functional. The gist of the method: as §1
The next assay relates to Phocaeicola vulgatus. The assay can be described thus: Ratio of antibacterial (Bacteroides vulgatus) activities compared to that of trimethoprim and metronidazole. It counts as functional.
Assay [7] deals with Proteus vulgaris. The assay can be described thus: Antibacterial (Proteus vulgaris CN329) activity compared to trimethoprim. It counts as functional. The gist of the method:
as §1

For a further assay, the system named is Clostridium perfringens. The assay can be described thus: Ratio of antibacterial (Clostridium perfringens) activities compared to that of trimethoprim and metronidazole. The format is functional.
Assay [8] concerns Klebsiella pneumoniae. The assay can be described thus: Antibacterial (Klebsiella pneumoniae CN3632) activity compared to trimethoprim. It counts as functional. The gist of the method:
as §1

In another assay the test system is Fusobacterium nucleatum. The experiment in a line: Ratio of antibacterial (Fusobacterium nucleatum) activities compared to that of trimethoprim and metronidazole. The format is functional.
For assay [9], the system named is Staphylococcus aureus. The experiment in a line: Antibacterial (Staphylococcus aureus CN491) activity compared to trimethoprim. It counts as functional. An outline of the steps: as §1
Another assay relates to Serratia marcescens. The experiment in a line: Antibacterial (Serratia marcescens CN2398) activity compared to trimethoprim. The format is functional. The gist of the method: as §1
Another assay has as its system Clostridioides difficile. The experiment in a line: Ratio of antibacterial (Clostridium difficile) activities compared to that of trimethoprim and metronidazole. The format is functional.
Assay [10] addresses T1, Dihydrofolate reductase (Rattus norvegicus, UniProt Q920D2).
T1 sequence (Q920D2 whole entry): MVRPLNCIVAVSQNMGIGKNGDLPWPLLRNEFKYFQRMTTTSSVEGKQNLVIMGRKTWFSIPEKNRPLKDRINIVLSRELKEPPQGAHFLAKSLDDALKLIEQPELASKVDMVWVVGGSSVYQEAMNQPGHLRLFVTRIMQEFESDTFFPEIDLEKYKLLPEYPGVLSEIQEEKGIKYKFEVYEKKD
The experiment in a line: In vitro inhibition of rat liver dihydrofolate reductase. Conditions: read-out: I50.

The test system of the next assay is Shigella flexneri. The experiment in a line: Antibacterial (Shigella flexneri CN6007) activity compared to trimethoprim. It counts as functional. An outline of the steps: as §1
Assay [11] deals with Klebsiella aerogenes. The assay can be described thus: Ratio of antibacterial (Enterobacter aerogenes, 2201/86) activities of compound and trimethoprim. The format is functional. The gist of the method:
as §1

The test system of assay [12] is Escherichia coli. The experiment in a line: Ratio of antibacterial (Escherichia coli CN314) activities of compound and trimethoprim. It counts as functional.
In another assay the test system is Salmonella. The experiment in a line: Ratio of antibacterial (Salmonella typhi CN512) activities of compound and trimethoprim. It counts as functional, salmonella typhosa.
Assay [13] concerns Staphylococcus aureus. The assay can be described thus: Ratio of antibacterial (Staphylococcus aureus CN491) activities of compound and trimethoprim. The format is functional. An outline of the steps:
as §1

For assay [14], the target named is T2, Dihydrofolate reductase (Escherichia coli, UniProt P0ABQ4).
T2 sequence (P0ABQ4 whole entry): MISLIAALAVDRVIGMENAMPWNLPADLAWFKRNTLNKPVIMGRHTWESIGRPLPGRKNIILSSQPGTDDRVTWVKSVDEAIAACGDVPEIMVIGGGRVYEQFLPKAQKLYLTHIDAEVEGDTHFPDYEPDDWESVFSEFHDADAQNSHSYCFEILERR
The experiment in a line: In vitro inhibition of dihydrofolate reductase of Escherichia coli. Conditions: read-out: I50. An outline of the steps: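 The E. coli DHFR assay contained 1 nM enzyme, with the lower limit for I50 arbitrarily set at 2 nM. I50 was estimated from plots of % inhibition of steady-state velocity vs log inhibitor concentration.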

Assay [15] concerns Klebsiella pneumoniae. The assay can be described thus: Ratio of antibacterial (Klebsiella pneumoniae CN3632) activities of compound and trimethoprim. It counts as functional. The gist of the method: as §1
The next assay deals with Shigella dysenteriae. The experiment in a line: Ratio of antibacterial (Shigella dysentariae CN513) activities of compound and trimethoprim. The format is functional.
In assay [16] the test system is Proteus vulgaris. The experiment in a line: Ratio of antibacterial (Proteus vulgaris CN329) activities of compound and trimethoprim. The format is functional. The gist of the method:
as §1

Assay [17] has as its system Streptococcus pyogenes. The experiment in a line: Ratio of antibacterial (Streptococcus pyogenes CN10) activities of compound and trimethoprim.

Drawing on ChEMBL document CHEMBL1124568, “2,4-Diamino-5-benzylpyrimidines as antibacterial agents. 13. Some alkenyl derivatives with high in vitro activity against anaerobic organisms” (J Med Chem, 1989), this text covers MIC and IC50 for six compounds.

Structures are written as SMILES. ≈ marks a conversion by molar mass, not a printed value.

Turning to `C/C=C/c1cc(Cc2cnc(N)nc2N)cc(/C=C/C)c1OC`, the minimal inhibitory concentration (MIC) in [1] amounted to 0.4 µg/mL; against Pasteurella multocida, 100 µg/mL (≈ 322 µM); in [2], 100 µg/mL (≈ 322 µM); against Escherichia coli [3], 72 µg/mL (≈ 232 µM); in the assay with Streptococcus pyogenes [4], 0.1 µg/mL (≈ 0.322 µM); in the assay with Klebsiella aerogenes [5], 100 µg/mL (≈ 322 µM). For the same compound, the MIC in assay [6] was 2 µg/mL (≈ 6.44 µM); with Phocaeicola vulgatus, 0.8 µg/mL; in the assay on Proteus vulgaris [7], over 50 µg/mL; in the assay on Clostridium perfringens it was 25 µg/mL; against Klebsiella pneumoniae [8] it was 100 µg/mL (≈ 322 µM); in the assay with Fusobacterium nucleatum, 1.6 µg/mL. For the same compound, the MIC is 1 µg/mL (≈ 3.22 µM) against Staphylococcus aureus [9], over 5 µg/mL against Serratia marcescens, 25 µg/mL in the assay with Clostridioides difficile and 100 µg/mL (≈ 322 µM) in the assay on Shigella flexneri. The IC50 on Dihydrofolate reductase [10] was 27 µM.

Consider `CCOc1cc(Cc2cnc(N)nc2N)cc2c1OCO2`, for which the MIC with Klebsiella aerogenes [11] amounted to 10 µg/mL; with Escherichia coli [12], 30 µg/mL; in the assay with Salmonella, 30 µg/mL; with Staphylococcus aureus [13], 10 µg/mL; with Klebsiella pneumoniae [15], 30 µg/mL; in the assay on Shigella dysenteriae, 10 µg/mL. The values for the MIC in the assay on Proteus vulgaris [16] and with Streptococcus pyogenes [17] were 10 µg/mL and 1 µg/mL, respectively. The IC50 was 0.041 µM on Dihydrofolate reductase [14] and 37 µM on Dihydrofolate reductase [10].

For `C=CCOc1ccc(Cc2cnc(N)nc2N)cc1`, the MIC against Pasteurella multocida came out at 100 µg/mL (≈ 390 µM); in assay [2], 100 µg/mL (≈ 390 µM); in the assay on Escherichia coli [3] it was 72 µg/mL (≈ 281 µM); in the assay with Streptococcus pyogenes [4] it was 10 µg/mL (≈ 39 µM); in the assay on Klebsiella aerogenes [5], 10 µg/mL (≈ 39 µM); in assay [6], 50 µg/mL (≈ 195 µM). Besides, the MIC is over 100 µg/mL in the assay on Proteus vulgaris [7]; 100 µg/mL (≈ 390 µM) with Klebsiella pneumoniae [8]; 100 µg/mL (≈ 390 µM) in the assay on Staphylococcus aureus [9]; over 20 µg/mL in the assay with Serratia marcescens; 100 µg/mL (≈ 390 µM) with Shigella flexneri. Moreover, on Dihydrofolate reductase [10], the IC50 is 320 µM.

For `CCCc1cc(Cc2cnc(N)nc2N)cc(OC)c1OC`, the minimal inhibitory concentration (MIC) in [1] was 1.6 µg/mL; in the assay with Pasteurella multocida, 10 µg/mL (≈ 33.1 µM); in [2], 3 µg/mL (≈ 9.92 µM); against Escherichia coli [3], 6 µg/mL (≈ 19.8 µM); in the assay with Streptococcus pyogenes [4] it was 0.1 µg/mL (≈ 0.331 µM); in the assay on Klebsiella aerogenes [5], 10 µg/mL (≈ 33.1 µM). Moreover, the MIC in assay [6] is 3 µg/mL (≈ 9.92 µM); with Phocaeicola vulgatus it was 1.6 µg/mL; with Proteus vulgaris [7], 10 µg/mL (≈ 33.1 µM); in the assay on Clostridium perfringens, over 25 µg/mL; against Klebsiella pneumoniae [8], 10 µg/mL (≈ 33.1 µM); in the assay on Fusobacterium nucleatum it was 0.4 µg/mL. Moreover, the MIC is 0.1 µg/mL (≈ 0.331 µM) in the assay with Staphylococcus aureus [9], 3 µg/mL (≈ 9.92 µM) in the assay on Serratia marcescens, over 25 µg/mL in the assay with Clostridioides difficile and 10 µg/mL (≈ 33.1 µM) against Shigella flexneri. In addition, the IC50 on Dihydrofolate reductase [10] was found to be 37 µM.

In the case of `C=CCOc1ccc(Cc2cnc(N)nc2N)cc1CC=C`, the MIC was 500 µg/mL (≈ 1690 µM) in the assay with Pasteurella multocida; 1000 µg/mL (≈ 3370 µM) in [2]; 72 µg/mL (≈ 243 µM) with Escherichia coli [3]; 2 µg/mL (≈ 6.75 µM) with Streptococcus pyogenes [4]; over 100 µg/mL against Klebsiella aerogenes [5]; over 100 µg/mL in assay [6]. Besides, the MIC in the assay on Proteus vulgaris [7] was over 50 µg/mL; in the assay on Clostridium perfringens, over 25 µg/mL; with Klebsiella pneumoniae [8] it was over 100 µg/mL; with Fusobacterium nucleatum it was 0.8 µg/mL; in the assay with Staphylococcus aureus [9], 10 µg/mL (≈ 33.7 µM); against Serratia marcescens, over 10 µg/mL. The minimal inhibitory concentration (MIC) was over 25 µg/mL in the assay with Clostridioides difficile and 500 µg/mL (≈ 1690 µM) in the assay with Shigella flexneri. In addition, on Dihydrofolate reductase [10], the IC50 was found to be 11 µM.

As for `C/C=C/c1cc(Cc2cnc(N)nc2N)cc(CCC)c1OC`, the MIC in [1] came out at 0.4 µg/mL; against Pasteurella multocida it was 20 µg/mL (≈ 64 µM); in assay [2], 20 µg/mL (≈ 64 µM); against Escherichia coli [3] it was 26 µg/mL (≈ 83.2 µM); against Streptococcus pyogenes [4] it was 0.1 µg/mL (≈ 0.32 µM); in the assay on Klebsiella aerogenes [5], 100 µg/mL (≈ 320 µM). In addition, the MIC in [6] was 2 µg/mL (≈ 6.4 µM); in the assay with Phocaeicola vulgatus it was 0.4 µg/mL; against Proteus vulgaris [7], over 100 µg/mL; with Clostridium perfringens it was 12.5 µg/mL; in the assay with Klebsiella pneumoniae [8], 100 µg/mL (≈ 320 µM); in the assay with Fusobacterium nucleatum, 0.8 µg/mL. Moreover, the MIC is 1 µg/mL (≈ 3.2 µM) with Staphylococcus aureus [9], over 5 µg/mL against Serratia marcescens, 12.5 µg/mL in the assay with Clostridioides difficile and 100 µg/mL (≈ 320 µM) against Shigella flexneri. Moreover, the IC50 at Dihydrofolate reductase [10] was determined as 24 µM.
